# Results from different studies.
# Protocols differ between the studies behind these lines. pEC50, pIC50: −log10 of the molar value.
# Effect on: cell growth or viability
SMILES,cell line,method,time,setting,measurement,result
C=C(F)C(=O)N1CCN(c2nc(OC[C@@H]3CCCN3C)nc3c2CCN(c2cccc4cccc(Cl)c24)C3)C[C@@H]1CC#N,SW480,ATP luminescence,,3D culture,pIC50,< 6.00
Nc1cccc2c1C(=O)N(C1CCC(=O)NC1=O)C2=O (stereo not drawn),MM1.S,XTT,,,pIC50,~6.52
COc1cc2c3c(n(CCCNC(C)C)c(=O)c2cc1OC)-c1nc2c(cc1C3=O)OCO2,Kasumi 1,MTS,72 h,,pIC50,6.36
C=CC(=O)NC1CCN(c2ncc3ncnc(Nc4ccc(Oc5ccc6c(c5)ncn6C)c(C)c4)c3n2)CC1,GP2d,,,,pEC50,4.91
Cc1cccc(-c2[nH]c(CNc3ccccc3F)nc2-c2ccc3ncnn3c2)n1,MM1.S,XTT,,,pIC50,~5.82
CC1(C)CCC(CN2CCN(c3ccc(C(=O)NS(=O)(=O)c4ccc(NCC5CCOCC5)c([N+](=O)[O-])c4)c(Oc4cnc5[nH]ccc5c4)c3)CC2)=C(c2ccc(Cl)cc2)C1,Toledo,ATP luminescence,48 h,,pIC50,7.15
O=C(NO)c1ccc(CNc2nc3cccc(-c4ccc5c(c4)OCO5)n3n2)cc1,A498,SRB,,,GI50,510 nM
CC(C)c1ccccc1[C@@H]1CCCN1C1CC2(CCN(c3ccc(C(=O)NS(=O)(=O)c4ccc(NC[C@H]5CC[C@](C)(O)CC5)c([N+](=O)[O-])c4)c(Oc4cnc5[nH]ccc5c4)c3)CC2)C1,Toledo,ATP luminescence,48 h,,pIC50,8.34
COc1cc2c3c(n(CCCNCCO)c(=O)c2cc1OC)-c1nc2c(cc1C3=O)OCO2,Kasumi 1,MTS,72 h,,pIC50,6.28
Cc1noc2c1-c1ccccc1C(c1ccc(Cl)cc1)=N[C@H]2CC(N)=O,Kasumi 1,ATP luminescence,72 h,,pIC50,6.58
C=CC(=O)N1CCN(c2nc(=O)n(-c3c(C)ccnc3C(C)C)c3nc(-c4c(O)cccc4F)c(F)cc23)[C@@H](C)C1,SW480,ATP luminescence,,,pIC50,< 5.00
CC1(CN)CCN(c2cnc3c(Sc4ccncc4Cl)n[nH]c3n2)CC1,HGC-27,CCK-8,96 h,,pIC50,5.32
